According to PubChem BioAssay AID624038 (The Scripps Research Institute Molecular Screening Center, 2012):
In all, about 360,000 compounds went through this assay and about 1,100 (0.31%) were called active.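 Rule for the calls: active = activation above the run cutoff, the mean activation of all test compounds plus 3 SD (cut at about 18% in these data); inactive = the rest.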 Many of the other results were omitted from the sample, so actives are more common in it than they were.

Biological target: Muscarinic acetylcholine receptor M5 (Homo sapiens) (UniProt P08912)
Assay: human M5 muscarinic receptor positive allosteric modulators, primary screen, CHO-K1 cells, Fluo-8 calcium fluorescence (AID 624038)
Conditions: CHO-K1 hM5, Fluo-8 calcium, ACh EC20 PAM; at 3 µM; hits give high values; 0% = ACh EC20, 100% = ACh EC100
How it was run: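 Measured by: Fluo-8 calcium fluorescence; material: human M5 receptor in CHO-K1 cells; schedule: Post-acetylcholine fluorescence recording 140 s; benchmarks: low control EC20 acetylcholine (0%), high control EC100 acetylcholine (100%); read-out: Max/basal fluorescence ratio as % of EC20–EC100 ACh window; compound: single dose, 3 µM nominal final test concentration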

Chain of Muscarinic acetylcholine receptor M5 (Homo sapiens) (P08912 whole entry, looked up): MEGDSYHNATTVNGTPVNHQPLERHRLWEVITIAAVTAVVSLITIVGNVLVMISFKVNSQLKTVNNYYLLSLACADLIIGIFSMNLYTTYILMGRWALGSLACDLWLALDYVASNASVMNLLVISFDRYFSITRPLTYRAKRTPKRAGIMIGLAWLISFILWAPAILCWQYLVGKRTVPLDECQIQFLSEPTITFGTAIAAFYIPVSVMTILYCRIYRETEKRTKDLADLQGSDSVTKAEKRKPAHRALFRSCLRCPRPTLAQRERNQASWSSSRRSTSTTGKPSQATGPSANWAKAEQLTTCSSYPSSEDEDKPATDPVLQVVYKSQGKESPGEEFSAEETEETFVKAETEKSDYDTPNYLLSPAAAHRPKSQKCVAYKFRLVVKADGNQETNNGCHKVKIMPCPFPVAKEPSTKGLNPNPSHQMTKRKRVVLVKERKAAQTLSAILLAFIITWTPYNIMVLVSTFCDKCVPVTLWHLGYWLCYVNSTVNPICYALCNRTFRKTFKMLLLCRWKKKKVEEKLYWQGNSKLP

activation, active:
CCOc1cc(C(C(=O)NCC2CCCO2)N(C(=O)Cn2nnc3ccccc32)c2cccc(OC)c2)ccc1O (stereo unspecified) 19%
COc1ccc(NC(=O)CS(=O)(=O)c2ccccc2)cc1 18.2%
CCN(CC)C(=O)CSc1nnc(CNc2ccc(F)cc2)n1Cc1ccco1 26.3%
O=C(NNC(=O)C1CCN(c2ncccn2)CC1)c1ccccc1 26.2%
Cn1ncc2c(Nc3cccc4ccccc34)ncnc21 43.5%
CCOc1ccc(NC(=O)CCC(=O)NNC(=O)NC2CCCCC2)cc1 21.3%

activation, inactive:
Cn1nccc1NC(=O)CC(CC(=O)O)c1ccccc1 (stereo unspecified) -3.88%
CN1CCN(S(=O)(=O)c2ccc(Nc3ccc(F)cc3)nc2)CC1 11.7%
CC1CN(CCCOc2ccccc2-c2ccccc2)CC(C)O1 (stereo unspecified) 0.63%
O=C(NC1CCN(C(=S)NCc2ccco2)CC1)c1ccc(F)cc1 -4.46%
COc1ccc(OC)c(S(=O)(=O)NCCC(C)C)c1 3.29%
Cc1ccc2oc(=O)c3cnn(CC(=O)N4CCN(c5ccccn5)CC4)c3c2c1 -15.1%
CCCCNC(=O)OC1CC2CC1[C@H]1CCCCN1C2=O (stereo partly specified) 0.25%
CCCCOP(=O)(c1ccc(N(C)C)cc1)C(O)c1cc(OC)ccc1OC (stereo unspecified) 4.18%
Cc1ccc(C(C)(C)C)c(OCCCCN2CCCC2)c1 -4.25%
CCOC(=O)c1cnc(-n2nc(C)cc2C)nc1NNc1cc(C)nc(-c2ccccc2)n1 0.83%
O=C(CS(=O)(=O)c1ccccc1)Nc1ccc(S(=O)(=O)Nc2ccccn2)cc1 -5.27%
CN(CC(=O)Nc1c(Cl)cccc1Cl)C(=O)CNC(=O)C1CCCCC1 7.43%
CCC1=[N+]([O-])C(C)(/C(C)=N\O)N(O)C1(C)C (stereo unspecified) 3.88%
Cc1nc2sc(C(c3ccco3)N3CCC4(CC3)OCCO4)c(O)n2n1 (stereo unspecified) 5.68%
COc1cc(OC)c(NC(=O)C2CCCN2C(=O)OCc2ccccc2)cc1Cl (stereo unspecified) 2.68%
CCCNCc1cc(OCC)c(OCC(=O)Nc2ccccc2)cc1Br -3.11%
COc1ccc(OC)c(S(=O)(=O)Nc2ccccc2F)c1 -7.66%
CCN(CC(=O)Nc1c(F)cccc1F)C(=O)c1ccc(Sc2nncn2C)c([N+](=O)[O-])c1 0.28%
CCCCCNC(=O)C1C(=O)Nc2ccccc2C(=O)N1C(C)(C)C (stereo unspecified) 7.08%
COc1cc(C(=O)OCC(=O)NC(C)CCc2ccccc2)cc(OC)c1OC (stereo unspecified) -10.1%
